In ChEMBL document CHEMBL3232973, “The identification of novel 5'-amino gemcitabine analogs as potent RRM1 inhibitors” (Bioorg Med Chem, 2014):
Each block holds one molecule with its values, some of them ahead of it. Active and inactive are the calls of the source. No cut-off for these calls is given here.

Tests used:
[1] = target: T1, Ribonucleoside-diphosphate reductase large subunit (Homo sapiens) (UniProt P23921); test: Inhibition of RRM1 in human U2OS cells assessed as gammaH2AX induction after 2 hrs by FITC/propidium iodide-staining based flow cytometry in presence of SCH900776; assay type: cell-based
T1 sequence (whole entry): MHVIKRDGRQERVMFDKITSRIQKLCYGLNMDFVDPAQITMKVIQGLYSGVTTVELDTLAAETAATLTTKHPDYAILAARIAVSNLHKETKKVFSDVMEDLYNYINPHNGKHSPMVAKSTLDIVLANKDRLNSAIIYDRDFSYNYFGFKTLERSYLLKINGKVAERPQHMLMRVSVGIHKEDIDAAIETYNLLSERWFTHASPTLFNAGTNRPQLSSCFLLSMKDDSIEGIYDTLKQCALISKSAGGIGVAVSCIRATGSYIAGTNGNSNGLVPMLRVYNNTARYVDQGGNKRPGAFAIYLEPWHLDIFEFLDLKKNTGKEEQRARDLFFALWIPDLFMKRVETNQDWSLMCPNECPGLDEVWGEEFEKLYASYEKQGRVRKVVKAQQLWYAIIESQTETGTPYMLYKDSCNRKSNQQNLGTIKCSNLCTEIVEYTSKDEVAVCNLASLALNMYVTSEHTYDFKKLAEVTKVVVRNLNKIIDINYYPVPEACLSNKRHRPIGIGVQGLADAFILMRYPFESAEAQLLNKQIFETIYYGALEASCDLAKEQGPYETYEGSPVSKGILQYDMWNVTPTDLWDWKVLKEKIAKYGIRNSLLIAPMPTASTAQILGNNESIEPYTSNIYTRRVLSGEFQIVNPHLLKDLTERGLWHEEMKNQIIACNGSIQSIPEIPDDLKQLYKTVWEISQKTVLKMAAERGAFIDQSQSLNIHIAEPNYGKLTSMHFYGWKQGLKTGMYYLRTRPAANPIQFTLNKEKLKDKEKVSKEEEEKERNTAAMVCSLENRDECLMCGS
In short: (§1)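 U2OS cells were given titrated compound overnight, then kept with or without 0.5 uM SCH 900776 for a further 2 h in the compound's presence. Cells were fixed and permeabilized in 70% ethanol, stained with FITC anti-γH2AX antibody and counterstained with propidium iodide. Read-out was flow cytometry or imaging, given as % γH2AX-positive cells.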

[2] = target: T1, Ribonucleoside-diphosphate reductase large subunit (Homo sapiens); test: Inhibition of RRM1 in human U2OS cells assessed as gammaH2AX induction at 0.5 to 125 uM after 2 hrs by FITC/propidium iodide-staining based flow cytometry in presence of SCH900776; assay type: cell-based; in short: as §1
[3] = target: T1, Ribonucleoside-diphosphate reductase large subunit (Homo sapiens); test: Inhibition of RRM1 in human U2OS cells assessed as gammaH2AX induction at 0.5 to 125 uM after 2 hrs by FITC/propidium iodide-staining based flow cytometry in absence of SCH900776; assay type: cell-based; in short: as §1
[4] = Binding affinity to yeast RRM1 assessed as reduction of unbound compound level by line-broadening NMR spectroscopy; parameters: species or system Saccharomyces cerevisiae
[5] = system: Saccharomyces cerevisiae; test: Binding affinity to yeast RRM1 assessed as reduction of free compound level by line-broadening NMR spectroscopy relative to control; parameters: scale not given: the % may be the effect or the level left
[6] = system: Saccharomyces cerevisiae; test: Binding affinity to yeast RRM1 assessed as reduction of unbound-compound level at 200 uM by NOESY-spectroscopy
[7] = Competitive binding affinity to yeast RRM1 assessed as reduction in CDP NMR signals by STD-NMR spectroscopy; parameters: species or system Saccharomyces cerevisiae
[8] = target: T2, Ribonucleotide reductase (Homo sapiens) (UniProt P23921+Q7LG56); test: Inhibition of human RRM1/RNR2 activity using CDP as substrate assessed as reduction of dCDP production at 100 uM preincubated for 30 mins followed by substrate addition measured after 1 hr by NMR spectroscopy; assay type: protein-complex assay
In short: (§2)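 Human RRM1 and RNR2 were run at 27 °C in 50 mM d-Tris in D2O, pH 7.6, with 10 mM d-DTT. Compound was preincubated 30 min with active enzyme and 1 mM ATP. CDP was then added to start the reaction, which was heat-quenched after 1 h. 1H NMR measured dCDP formed and CDP consumed against control spectra. Controls were dATP, didox and gemcitabine diphosphate.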

[9] = target: T1, Ribonucleoside-diphosphate reductase large subunit (Homo sapiens); test: Inhibition of RRM1 in human CEM cells assessed as depletion of dATP level at 1 uM after 2 hrs by HPLC analysis; assay type: cell-based; settings: CCRF-CEM
In short: (§3)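 CEM cells were treated for 2 h, with untreated cells as control. Pellets were taken up in ice-cold water and deproteinized with an equal volume of 6% TCA. Supernatants were neutralized with NH4OH, then run on ion-pair HPLC (tetrabutylammonium hydroxide/KH2PO4, pH 7.0 gradient) with UV detection at 260 nm. Pool levels are peak AUC, in triplicate.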

[10] = target: T2, Ribonucleotide reductase (Homo sapiens); test: Inhibition of human RRM1/RNR2 activity using CDP as substrate assessed as reduction of CDP consumption at 100 uM preincubated for 30 mins followed by substrate addition measured after 1 hr by NMR spectroscopy; assay type: protein-complex assay; in short: as §2
[11] = target: T1, Ribonucleoside-diphosphate reductase large subunit (Homo sapiens); test: Inhibition of RRM1 in human CEM cells assessed as depletion of dCTP level at 1 uM after 2 hrs by HPLC analysis; assay type: cell-based; settings: CCRF-CEM; in short: as §3
[12] = target: T1, Ribonucleoside-diphosphate reductase large subunit (Homo sapiens); test: Inhibition of RRM1 in human CEM cells assessed as depletion of dGTP level at 1 uM after 2 hrs by HPLC analysis; assay type: cell-based; settings: CCRF-CEM; in short: as §3

inhibition [1]: Dose-dependent effect
inhibition [2]: Active
inhibition [3]: Active
Structure (SMILES): Nc1ccn([C@@H]2O[C@H](CNCCN3CCCC3=O)[C@@H](O)C2(F)F)c(=O)n1

inhibition [2]: Active
inhibition [3]: Active
Structure (SMILES): Nc1ccn([C@@H]2O[C@H](CO)[C@@H](O)C2(F)F)c(=O)n1

More lines, now with the values behind:

Structure (SMILES): Nc1ccn([C@@H]2O[C@H](CNCc3ccco3)[C@@H](O)C2(F)F)c(=O)n1
inhibition [1]: Dose-dependent effect
inhibition [2]: Active
inhibition [3]: Active

Structure (SMILES): Nc1ccn([C@@H]2O[C@H](CN3CCn4nccc4C3)[C@@H](O)C2(F)F)c(=O)n1
inhibition [1]: Dose-dependent effect
Kd [4]: 200 µM
inhibition [2]: Active
Activity [5]: 27%
Activity [6]: Active
Ki [7]: 150 µM
inhibition [3]: Active
inhibition [8]: 32%
inhibition [9]: Active
inhibition [10]: 32%
inhibition [11]: Active
inhibition [12]: Active

Structure (SMILES): C[C@H](NC[C@H]1O[C@@H](n2ccc(N)nc2=O)C(F)(F)[C@@H]1O)c1ccnn1C
inhibition [1]: Dose-dependent effect
inhibition [2]: Active
inhibition [3]: Active
